Published values of several laboratories.
Lines come from different studies, so protocols differ.
Target: Serine/threonine-protein kinase Nek11 (NEK11, Homo sapiens, UniProt Q8NG66)
Residues used in one study (Q8NG66 1-645): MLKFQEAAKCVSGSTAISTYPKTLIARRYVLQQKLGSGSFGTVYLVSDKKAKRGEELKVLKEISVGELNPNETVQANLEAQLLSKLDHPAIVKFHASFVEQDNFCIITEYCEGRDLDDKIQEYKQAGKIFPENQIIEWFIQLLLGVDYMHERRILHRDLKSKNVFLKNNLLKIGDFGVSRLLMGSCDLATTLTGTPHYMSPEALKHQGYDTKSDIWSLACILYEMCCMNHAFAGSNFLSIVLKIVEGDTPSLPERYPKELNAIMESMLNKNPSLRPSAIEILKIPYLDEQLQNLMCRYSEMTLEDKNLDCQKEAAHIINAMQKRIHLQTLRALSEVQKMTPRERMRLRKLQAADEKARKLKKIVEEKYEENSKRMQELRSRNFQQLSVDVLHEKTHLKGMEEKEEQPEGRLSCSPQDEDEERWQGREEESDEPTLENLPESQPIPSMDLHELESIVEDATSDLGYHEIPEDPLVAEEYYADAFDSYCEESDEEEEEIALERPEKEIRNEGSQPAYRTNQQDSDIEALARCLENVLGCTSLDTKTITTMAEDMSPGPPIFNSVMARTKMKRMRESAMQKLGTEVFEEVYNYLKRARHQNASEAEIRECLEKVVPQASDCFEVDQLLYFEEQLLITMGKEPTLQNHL

N[C@H]1CCN(c2nccc(-c3cnn4ncccc34)n2)C1
remaining binding (binding; 1 µM): 71%

O=S(=O)(NC1CCC(c2cc(F)ccc2F)(S(=O)(=O)c2ccc(Cl)cc2)CC1)C(F)(F)F (stereo not drawn)
remaining binding (cell-free assay, competition with immobilised ligand; 1 µM): 100%

CC1CCCN1c1nccc(-c2cnn3ncccc23)n1 (stereo not drawn)
remaining binding (binding; 1 µM): 100%

O=C(NCCCN1CCOCC1)c1ccc(Nc2ncc(Cl)c(-c3ccc(Cl)s3)n2)cc1
remaining binding (binding, competition with immobilised ligand; 1 µM): 88%

COc1ccc2c(c1)O[C@@H](c1ccc(OC)c(OC)c1)C[C@H]2NC(=O)C1(c2ccc3c(c2)OC(F)(F)O3)CC1
remaining binding (cell-free assay, competition with immobilised ligand; 1 µM): 83%

O=C(c1ccc(Nc2nccc(-c3cc4ccccc4s3)n2)cc1)N1CCC(N2CCCC2)CC1
remaining binding (binding, competition with immobilised ligand; 1 µM): 78%

CC(=O)C1=C(C)N(c2cccc(C(F)(F)F)c2)C(=O)N[C@@H]1c1ccc(C#N)nc1
remaining binding (cell-free assay, competition with immobilised ligand; 1 µM): 100%

c1cnn2ncc(-c3ccnc(N4CCC45COC5)n3)c2c1
remaining binding (binding; 1 µM): 89%

Cc1cc(-n2nc(Cc3cc(F)cc(C(F)(F)F)c3)nc2C)ccc1C(N)=O
remaining binding (cell-free assay, competition with immobilised ligand; 1 µM): 100%

O=C(NCC1CCOCC1)c1n[nH]cc1NC(=O)c1c(F)cccc1F
remaining binding (binding, competition with immobilised ligand; 1 µM): 91%

CNC(=O)[C@@H]1CC[C@@H](n2c(-c3ccc4cnccc4c3)nc3ccc(C(=O)NCc4cccc(C(N)=O)c4)cc32)C1
remaining binding (binding, competition with immobilised ligand; 1 µM): 100%

CN(c1nccc(-c2cnn3ncccc23)n1)C1CC1
remaining binding (binding; 1 µM): 100%

O=C(c1ccc(Nc2ncc(Cl)c(-c3ccc(Cl)s3)n2)cc1)N1CCC(N2CCCC2)CC1
remaining binding (binding, competition with immobilised ligand; 1 µM): 100%

COc1ccnn2ncc(-c3ccnc(N(C)C)n3)c12
remaining binding (binding; 1 µM): 100%

COc1cnc(Nc2cccc(S(N)(=O)=O)c2)nc1N1CCN(c2ccccc2)CC1
remaining binding (binding, competition with immobilised ligand; 1 µM): 90%

F[C@@H]1CCN(c2nccc(-c3cnn4ncccc34)n2)C1
remaining binding (binding; 1 µM): 100%

COCCOc1nc(-c2ccc(Cl)nc2)nc2c1CN(C(=O)c1ncn3ccccc13)CC2
remaining binding (cell-free assay, competition with immobilised ligand; 0.1 µM): 100%

CCN1CCN(Cc2ccc(C(=O)Nc3ccc(C)c(Oc4ccc5c(c4)CC(=O)N5)c3)cc2C(F)(F)F)CC1
remaining binding (binding, competition with immobilised ligand; 1 µM): 100%

Cn1nc(C(F)(F)F)cc1-c1cnc(N2CCc3cc(S(=O)(=O)Nc4c(F)cc(Cl)cc4F)cc(N4CCCC4=O)c32)nc1
remaining binding (cell-free assay, competition with immobilised ligand; 1 µM): 78%

COc1ncc2cc3ccccc3nc2c1C#N
remaining binding (cell-free assay, competition with immobilised ligand; 5 µM): 60%

c1cncc(-c2cccc(Nc3nccc(NC4CCCCC4)n3)c2)c1
remaining binding (binding, competition with immobilised ligand; 10 µM): 100%
